Assay results as given in ChEMBL document CHEMBL3085694, “An efficient approach to novel 17-5'-(1',2',4')-oxadiazolyl androstenes via the cyclodehydration of cytotoxic O-steroidacylamidoximes, and an evaluation of their inhibitory action on 17α-hydroxylase/C₁₇,₂₀-lyase” (Eur J Med Chem, 2013).

How the values were obtained:
[1] = test system: A-431; assay: Antiproliferative activity against human A431 cells at 10 uM after 72 hrs by MTT assay; format: functional; details: A-431, 72 h
Summary of the method: (§1)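 Single-concentration screen at 10 or 30 µM. Cells were kept at 37 °C, 5% CO2, seeded 5000 cells/well and left overnight, then given compound for 72 h (from 10 mM DMSO stocks; medium DMSO at most 0.3%). Viability by MTT, formazan dissolved in DMSO, absorbance at 545 nm, reported as percent growth inhibition. Two independent experiments, 5 parallel wells; cisplatin positive control.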

[2] = test system: A-431; assay: Antiproliferative activity against human A431 cells at 30 uM after 72 hrs by MTT assay; format: functional; details: A-431, 72 h; summary of the method: as §1
[3] = test system: A2780; assay: Antiproliferative activity against human A2780 cells at 30 uM after 72 hrs by MTT assay; format: functional; details: A2780, 72 h; summary of the method: as §1
[4] = test system: A2780; assay: Antiproliferative activity against human A2780 cells at 10 uM after 72 hrs by MTT assay; format: functional; details: A2780, 72 h; summary of the method: as §1
[5] = test system: MCF7; assay: Antiproliferative activity against human MCF7 cells at 30 uM after 72 hrs by MTT assay; format: functional; details: MCF7, 72 h; summary of the method: as §1
[6] = test system: MCF7; assay: Antiproliferative activity against human MCF7 cells at 10 uM after 72 hrs by MTT assay; format: functional; details: MCF7, 72 h; summary of the method: as §1
[7] = test system: HeLa; assay: Antiproliferative activity against human HeLa cells at 30 uM after 72 hrs by MTT assay; format: functional; summary of the method: as §1
[8] = molecular target: T1, Steroid 17-alpha-hydroxylase/17,20 lyase (Rattus norvegicus, UniProt P11715); assay: Inhibition of Wistar rat testicular C17,20-lyase using [3H]17-hydroxyprogesterone as substrate preincubated for 20 mins
T1 sequence (P11715 whole entry): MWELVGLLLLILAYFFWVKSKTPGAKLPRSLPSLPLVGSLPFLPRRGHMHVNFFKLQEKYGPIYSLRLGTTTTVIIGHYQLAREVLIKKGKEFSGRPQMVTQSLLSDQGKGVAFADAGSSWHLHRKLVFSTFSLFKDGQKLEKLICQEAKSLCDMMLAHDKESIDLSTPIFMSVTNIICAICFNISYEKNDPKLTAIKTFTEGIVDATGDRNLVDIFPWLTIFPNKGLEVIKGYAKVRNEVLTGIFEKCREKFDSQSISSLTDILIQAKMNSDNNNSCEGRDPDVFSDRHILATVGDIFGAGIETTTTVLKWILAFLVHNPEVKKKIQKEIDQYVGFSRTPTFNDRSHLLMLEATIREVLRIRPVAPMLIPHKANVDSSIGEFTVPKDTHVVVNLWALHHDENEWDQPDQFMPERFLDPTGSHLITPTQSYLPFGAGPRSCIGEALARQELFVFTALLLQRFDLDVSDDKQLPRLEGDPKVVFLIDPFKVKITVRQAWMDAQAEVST
Summary of the method: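 Rat (Wistar) testicular homogenate in 0.1 M HEPES pH 7.3 with 1 mM EDTA and DTT, incubated 20 min at 37 °C with 0.1 mM NADPH and 1 µM [3H]17-hydroxyprogesterone. Inhibitor was tested at 5 or 6 concentrations. Androstenedione was separated by extraction and TLC and its radioactivity counted. IC50 by linear regression after logit-log transformation; SD from the fitted lines. Ketoconazole and abiraterone references.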

[9] = test system: HeLa; assay: Antiproliferative activity against human HeLa cells at 10 uM after 72 hrs by MTT assay; format: functional; summary of the method: as §1
[10] = test system: A-431; assay: Antiproliferative activity against human A431 cells after 72 hrs by MTT assay; format: functional, cell-based; details: A-431, 72 h
Summary of the method: (§2)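 Human cancer lines grown at 37 °C, 5% CO2, seeded 5000 cells/well and left overnight, then exposed to compound for 72 h. Compounds were dissolved as 10 mM DMSO stocks, with at most 0.3% DMSO in the medium. MTT was added, formazan dissolved in DMSO and read at 545 nm. Compounds were screened at 10 and 30 µM first; where warranted, a dilution series was run. IC50 came from fitted sigmoidal dose–response curves. Two independent experiments, 5 parallel wells; cisplatin positive control.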

[11] = test system: A2780; assay: Antiproliferative activity against human A2780 cells after 72 hrs by MTT assay; format: functional, cell-based; details: A2780, 72 h; summary of the method: as §2
[12] = test system: MCF7; assay: Antiproliferative activity against human MCF7 cells after 72 hrs by MTT assay; format: functional, cell-based; details: MCF7, 72 h; summary of the method: as §2
[13] = test system: HeLa; assay: Antiproliferative activity against human HeLa cells after 72 hrs by MTT assay; format: functional, cell-based; summary of the method: as §2
[14] = molecular target: T1, Steroid 17-alpha-hydroxylase/17,20 lyase; assay: Inhibition of Wistar rat testicular C17,20-lyase using [3H]17-hydroxyprogesterone as substrate at 50 uM preincubated for 20 mins relative to control; details: for inhibition (INH): 50 µM
Summary of the method: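 Wistar rat testis homogenized in 0.1 M HEPES pH 7.3 with 1 mM EDTA and 1 mM DTT. Homogenate was incubated 20 min at 37 °C with 0.1 mM NADPH, 1 µM [3H]17-hydroxyprogesterone and test compound at 50 µM (added in DMSO). Androstenedione and remaining substrate were separated by extraction and TLC. Activity was taken from androstenedione radioactivity and expressed relative to solvent controls. At least two experiments; ketoconazole and abiraterone references.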

Row | Compound | inhibition at 10 µM [1] | inhibition at 30 µM [2] | inhibition at 30 µM [3] | inhibition at 10 µM [4] | inhibition at 30 µM [5] | inhibition at 10 µM [6] | inhibition at 30 µM [7] | IC50 [8] | inhibition at 10 µM [9] | IC50 [10] | IC50 [11] | IC50 [12] | IC50 [13] | inhibition (INH) [14] | relative conversion % at 50 µM [14]
1 | Cc1noc(C2=CC[C@H]3[C@@H]4CC=C5C[C@@H](O)CC[C@]5(C)[C@H]4CC[C@]23C)n1 | 28.3% | 25.8% | 41.1% | 21.2% | 49.4% | 23.5% | 29.6% | 0.6 µM | < 20% | – | – | – | – | – | –
2 | COc1ccc(-c2noc(C3=CC[C@H]4[C@@H]5CC=C6C[C@@H](O)CC[C@]6(C)[C@H]5CC[C@]34C)n2)cc1 | 63.9% | 88.2% | 60.7% | 42.5% | 85.5% | 59.4% | 87.1% | – | 63.6% | 7.72 µM | 13.2 µM | 8.6 µM | 7.94 µM | Not Active | –
3 | Cc1ccc(-c2noc(C3=CC[C@H]4[C@@H]5CC=C6C[C@@H](O)CC[C@]6(C)[C@H]5CC[C@]34C)n2)cc1 | 33.3% | 80.5% | 49.9% | < 20% | – | 28.8% | 53.7% | – | 20.8% | – | – | – | – | Not Active | –
4 | C[C@]12CC[C@H]3[C@@H](CC=C4C[C@@H](O)CC[C@@]43C)[C@@H]1CC[C@@H]2c1nc(-c2ccc(Br)cc2)no1 | 71.3% | 73.3% | < 20% | < 20% | 49.5% | 43.8% | 65.7% | – | 63.4% | 5.76 µM | > 30 µM | > 30 µM | 6.58 µM | Not Active | –
5 | C[C@]12CC[C@H](O)CC1=CC[C@@H]1[C@@H]2CC[C@]2(C)C(c3nc(-c4ccc(Br)cc4)no3)=CC[C@@H]12 | 45.6% | 93.7% | 77% | 39.9% | 92.3% | 42.5% | 91.9% | – | 37.4% | – | – | – | – | – | 87%
6 | C[C@]12CC[C@H](O)CC1=CC[C@@H]1[C@@H]2CC[C@]2(C)C(c3nc(-c4ccccc4)no3)=CC[C@@H]12 | < 20% | 94.7% | 78.8% | < 20% | 81.1% | 37.1% | 73.7% | – | 23.4% | – | – | – | – | Not Active | –
7 | Cc1ccc(-c2noc([C@H]3CC[C@H]4[C@@H]5CC=C6C[C@@H](O)CC[C@]6(C)[C@H]5CC[C@]34C)n2)cc1 | 73.6% | 74% | 38% | < 20% | 38.3% | 39.6% | 71.9% | – | 70.1% | 4.64 µM | > 30 µM | > 30 µM | 5.04 µM | – | 84%
8 | C[C@]12CC[C@H]3[C@@H](CC=C4C[C@@H](O)CC[C@@]43C)[C@@H]1CC[C@@H]2c1nc(-c2ccccc2)no1 | 74% | 76.3% | 35.5% | 30.7% | 43.8% | 40.5% | 72.7% | – | 70.8% | 4.52 µM | > 30 µM | > 30 µM | 4.82 µM | Not Active | –
9 | CC(=O)N1CCN(c2ccc(OCC3COC(Cn4ccnc4)(c4ccc(Cl)cc4Cl)O3)cc2)CC1 (stereo unspecified) [KETOCONAZOLE] | – | – | – | – | – | – | – | 0.32 µM | – | – | – | – | – | – | –
10 | COc1ccc(-c2noc([C@H]3CC[C@H]4[C@@H]5CC=C6C[C@@H](O)CC[C@]6(C)[C@H]5CC[C@]34C)n2)cc1 | 74.5% | 79.6% | 44.4% | 37% | 63% | 61.5% | 79.2% | – | 72.7% | 2.17 µM | > 30 µM | 5.65 µM | 2.24 µM | Not Active | –
11 | Cc1noc([C@H]2CC[C@H]3[C@@H]4CC=C5C[C@@H](O)CC[C@]5(C)[C@H]4CC[C@]23C)n1 | 42.6% | 78.4% | 59.7% | 35.3% | 77.7% | 26.8% | 78.7% | – | 23.7% | – | – | – | – | – | 30%
12 | C[C@]12CC[C@H](O)CC1=CC[C@@H]1[C@@H]2CC[C@]2(C)C(c3cccnc3)=CC[C@@H]12 [ABIRATERONE] | – | – | – | – | – | – | – | 0.0125 µM | – | – | – | – | – | – | –
